# Data as given in publication PMC3969268 (Journal of medicinal chemistry, 2012).
# Assays:
# SaFtsZ [1] = biological target: T1, SaFtsZ (Staphylococcus aureus, UniProt P0A031); experiment: FtsZ polymerization light-scattering; assay type: biochemical, S. aureus; settings: for extent of stimulation of FtsZ polymerization (A340): 40 μg/mL compound or comparator drug
# T1 sequence (P0A031 1-390): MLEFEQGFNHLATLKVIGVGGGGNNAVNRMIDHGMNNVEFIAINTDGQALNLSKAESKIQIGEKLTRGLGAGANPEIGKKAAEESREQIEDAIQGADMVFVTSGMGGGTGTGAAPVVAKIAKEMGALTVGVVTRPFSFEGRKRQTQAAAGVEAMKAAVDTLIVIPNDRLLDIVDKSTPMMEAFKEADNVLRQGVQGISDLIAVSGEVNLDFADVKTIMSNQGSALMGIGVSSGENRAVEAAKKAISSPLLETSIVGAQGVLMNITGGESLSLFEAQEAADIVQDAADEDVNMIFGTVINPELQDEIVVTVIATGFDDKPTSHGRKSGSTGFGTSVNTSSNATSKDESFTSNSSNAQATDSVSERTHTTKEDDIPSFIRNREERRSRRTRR
# S. aureus 8325-4 (MSSA) [2] = experiment: MIC broth microdilution, S. aureus 8325-4; assay type: cell-based; settings: 24 h
# [3] = tested on: S. aureus ATCC 33591 (MRSA); experiment: MIC broth microdilution, S. aureus ATCC 33591; assay type: cell-based; settings: CAMH broth + 2% NaCl, 24 h, 37 °C
# S. aureus Mu3 (MRSA) = experiment: MIC broth microdilution, S. aureus Mu3; assay type: cell-based; settings: S. aureus Mu3 (MRSA, hetero-GISA); CAMH broth + 2% NaCl, 24 h, 37 °C
# [4] = tested on: E. faecalis ATCC 19433 (VSE); experiment: MIC broth microdilution, E. faecalis ATCC 19433; assay type: cell-based; settings: CAMH broth, 24 h, 37 °C
# [5] = tested on: E. faecalis ATCC 51575 (VRE); experiment: MIC broth microdilution, E. faecalis ATCC 51575; assay type: cell-based; settings: CAMH broth, 24 h, 37 °C
# [6] = biological target: E. faecalis FtsZ (EfFtsZ) (Enterococcus faecalis, UniProt O08439); experiment: Fluorescence anisotropy determination of compound-FtsZ binding affinity, EfFtsZ; settings: ratio of Kd values
# E185A mutant SaFtsZ [7] = biological target: T2, E185A mutant SaFtsZ (Staphylococcus aureus, UniProt P0A031, E185A); experiment: Fluorescence anisotropy binding affinity, E185A mutant SaFtsZ; design: species or system S. aureus; settings: ratio of Kd values
# I228R mutant SaFtsZ [8] = biological target: T3, I228R mutant SaFtsZ (Staphylococcus aureus, UniProt P0A031, I228R); experiment: Fluorescence anisotropy binding affinity, I228R mutant SaFtsZ; design: species or system S. aureus; settings: ratio of Kd values
# EcFtsZ [9] = biological target: T4, EcFtsZ (Escherichia coli, UniProt P0A9A6); experiment: FtsZ polymerization light-scattering; assay type: biochemical, E. coli; settings: compound 0 to 40 μg/mL, 10 μM protein, 1 mM GTP, 25 °C
# T4 sequence (P0A9A6 whole entry): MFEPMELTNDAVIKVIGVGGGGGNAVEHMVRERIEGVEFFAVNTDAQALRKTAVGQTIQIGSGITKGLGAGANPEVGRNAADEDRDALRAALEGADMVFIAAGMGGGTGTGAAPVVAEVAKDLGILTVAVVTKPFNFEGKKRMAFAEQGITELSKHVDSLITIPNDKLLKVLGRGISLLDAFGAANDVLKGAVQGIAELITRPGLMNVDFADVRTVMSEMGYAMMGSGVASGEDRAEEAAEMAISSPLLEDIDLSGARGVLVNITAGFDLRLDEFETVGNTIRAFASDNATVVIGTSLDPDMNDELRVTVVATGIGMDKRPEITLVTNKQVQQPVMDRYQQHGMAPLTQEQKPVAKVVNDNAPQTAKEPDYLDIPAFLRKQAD
# EfFtsZ = EfFtsZ (Enterococcus faecalis, UniProt O08439); experiment: FtsZ polymerization light-scattering; assay type: biochemical, E. faecalis
# E185A mutant SaFtsZ [10] = biological target: T2, E185A mutant SaFtsZ; experiment: FtsZ polymerization light-scattering; assay type: biochemical, S. aureus
# I228R mutant SaFtsZ [11] = biological target: T3, I228R mutant SaFtsZ; experiment: FtsZ polymerization light-scattering; assay type: biochemical, S. aureus
# G196A mutant SaFtsZ = G196A mutant SaFtsZ (Staphylococcus aureus, UniProt P0A031, G196A); experiment: FtsZ polymerization light-scattering; assay type: biochemical, S. aureus; settings: G196A mutant (not shown)
# [12] = biological target: SaFtsZ-bound BoGTPγS (GTP binding pocket) (Staphylococcus aureus, UniProt P0A031); experiment: BoGTPγS fluorescence anisotropy competition assay, SaFtsZ; settings: 1 μM BoGTPγS, 5 μM FtsZ, competitor 0 to 40 μM
# Outline: (§1)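 Competition anisotropy assay: 1 μM BODIPY-GTPγS with 0 or 5 μM FtsZ, plus test compound or unlabeled GTP (0–40 μM), in 50 mM Tris·HCl pH 7.4, 50 mM KCl, 2 mM magnesium acetate. After 5 min at 25 °C, probe anisotropy was read (ex 488/em 510 nm, 4 nm bandwidths), compared with FtsZ-free probe. Triplicates averaged.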
# [13] = biological target: EcFtsZ-bound BoGTPγS (GTP binding pocket) (Escherichia coli, UniProt P0A9A6); experiment: BoGTPγS fluorescence anisotropy competition assay, EcFtsZ; design: species or system E. coli; settings: 1 μM BoGTPγS, 5 μM FtsZ, competitor 0 to 40 μM
# Sequence of EcFtsZ-bound BoGTPγS (GTP binding pocket) (P0A9A6 whole entry): as above
# Outline: as §1
# [14] = biological target: EfFtsZ-bound BoGTPγS (GTP binding pocket) (Enterococcus faecalis, UniProt O08439); experiment: BoGTPγS fluorescence anisotropy competition assay, EfFtsZ; design: species or system E. faecalis; settings: 1 μM BoGTPγS, 5 μM FtsZ, competitor 0 to 40 μM
# SaFtsZ [15] = biological target: T1, SaFtsZ; experiment: Transmission electron microscopy of compound-induced FtsZ polymers, SaFtsZ; assay type: biochemical; settings: 20 μg/mL
# EcFtsZ [16] = biological target: T4, EcFtsZ; experiment: Transmission electron microscopy of compound-induced FtsZ polymers, EcFtsZ; assay type: biochemical, E. coli; settings: 20 μg/mL
# S. aureus 8325-4 (MSSA) [17] = experiment: Time-kill assay; assay type: cell-based; settings: for reduction of bacterial number (CFUs): 8 × MIC (8 μg/mL)
# Outline: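 Exponential-phase S. aureus 8325-4 was diluted in cation-adjusted Mueller-Hinton broth to 10^5–10^6 CFU/mL, with DMSO as vehicle control. Cultures were shaken at 37 °C and sampled at 0, 2, 4 and 6 h. Samples were plated on tryptic soy agar, centrifuged and resuspended when undiluted to avoid carry-over. Colonies were counted after 24 h at 37 °C.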
# S. aureus 8325-4 (MSSA) [18] = assay type: cell-based; settings: after 12 incubation cycles
# S. aureus = experiment: Emergence of resistance, large inoculum approach; assay type: cell-based; settings: ~3 × 10^9 CFU/mL S. aureus on TSA plates with agent at 4- to 32-fold MIC; 24 h
# [19] = biological target: MAP-rich porcine β-tubulin (70% β-tubulin, 30% MAPs) (Sus scrofa, UniProt P02554); experiment: Tubulin polymerization light-scattering; assay type: biochemical; settings: 2 mg/mL porcine β-tubulin, 1 mM GTP, 37 °C
# Sequence of MAP-rich porcine β-tubulin (70% β-tubulin, 30% MAPs) (P02554 whole entry): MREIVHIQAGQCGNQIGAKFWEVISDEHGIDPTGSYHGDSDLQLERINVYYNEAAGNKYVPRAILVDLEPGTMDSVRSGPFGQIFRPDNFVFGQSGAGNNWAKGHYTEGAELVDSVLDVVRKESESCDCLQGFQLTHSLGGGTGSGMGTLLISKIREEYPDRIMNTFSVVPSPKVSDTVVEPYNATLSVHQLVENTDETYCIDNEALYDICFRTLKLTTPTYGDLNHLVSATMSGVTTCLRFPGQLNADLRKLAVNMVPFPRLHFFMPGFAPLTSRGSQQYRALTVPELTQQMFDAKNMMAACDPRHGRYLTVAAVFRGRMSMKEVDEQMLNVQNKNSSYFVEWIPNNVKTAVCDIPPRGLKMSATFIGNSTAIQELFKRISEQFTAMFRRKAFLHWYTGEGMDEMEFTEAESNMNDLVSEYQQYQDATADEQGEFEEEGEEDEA
# Sequence of MAP-rich porcine β-tubulin (70% β-tubulin, 30% MAPs) (P02550 whole entry partner): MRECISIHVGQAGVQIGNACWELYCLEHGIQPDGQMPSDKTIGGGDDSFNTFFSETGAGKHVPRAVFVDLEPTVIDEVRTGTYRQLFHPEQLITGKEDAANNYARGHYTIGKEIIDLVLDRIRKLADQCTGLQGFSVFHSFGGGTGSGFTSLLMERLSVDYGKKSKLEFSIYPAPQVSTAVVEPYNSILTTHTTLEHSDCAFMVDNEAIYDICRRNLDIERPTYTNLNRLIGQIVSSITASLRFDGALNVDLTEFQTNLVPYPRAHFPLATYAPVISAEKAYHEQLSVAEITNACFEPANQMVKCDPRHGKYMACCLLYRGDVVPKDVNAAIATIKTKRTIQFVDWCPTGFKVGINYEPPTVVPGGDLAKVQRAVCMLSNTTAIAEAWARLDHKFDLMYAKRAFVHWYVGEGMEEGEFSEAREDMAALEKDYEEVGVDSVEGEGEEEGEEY
# [20] = tested on: S. aureus ATCC 49951 (MSSA); experiment: MIC broth microdilution, S. aureus ATCC 49951; assay type: cell-based; settings: Staphylococcus aureus, ATCC49951|MSSA, 24 h
# S. aureus 8325-4 = experiment: Minimum bactericidal concentration; assay type: cell-based
molecule,measurement,setting,value
oxacillin,extent of stimulation of FtsZ polymerization (A340),SaFtsZ [1]; SaFtsZ,negligible impact
same,MIC,"S. aureus 8325-4 (MSSA) [2]; S. aureus 8325-4 (MSSA), CAMH broth, 37 °C, ≥90% growth inhibition",0.063 µg/mL
same,MIC,[3],>64.0 µg/mL
same,MIC,S. aureus Mu3 (MRSA),>64.0 µg/mL
same,MIC,[4],8.0 µg/mL
same,MIC,[5],64.0 µg/mL
"CC(C)(C)c1ccc(-c2cccc(CNC(=N)N)c2)cc1 [compound 13, 1-((4′-(tert-Butyl)-[1,1′-biphenyl]-3-yl)methyl)guanidine]",affinity for EfFtsZ lower than affinity for SaFtsZ and EcFtsZ,[6],approximately 6 fold
same,affinity for E185A mutant lower than for wild-type SaFtsZ,E185A mutant SaFtsZ [7],approximately 10 fold
same,affinity for I228R mutant lower than for wild-type SaFtsZ,I228R mutant SaFtsZ [8],approximately 10 fold
same,impact on FtsZ polymerization dynamics (A340),"SaFtsZ [1]; SaFtsZ, compound 0 to 40 μg/mL, 10 μM protein, 1 mM GTP, 25 °C",increases both the kinetics and extent
same,impact on SaFtsZ polymerization (A340),"SaFtsZ [1]; wild-type SaFtsZ, 10 μg/mL",stimulatory impact
same,impact on FtsZ polymerization dynamics (A340),EcFtsZ [9],increases both the kinetics and extent
same,impact on FtsZ polymerization dynamics (A340),"EfFtsZ; compound 0 to 40 μg/mL, 10 μM protein, 1 mM GTP, 25 °C",increases both the kinetics and extent
same,impact on SaFtsZ polymerization (A340),E185A mutant SaFtsZ [10]; 10 μg/mL,essentially no effect
same,magnitude of stimulation of SaFtsZ polymerization (A340),E185A mutant SaFtsZ [10]; 20 μg/mL,markedly lower than that observed for wild-type SaFtsZ
same,impact on SaFtsZ polymerization (A340),I228R mutant SaFtsZ [11]; 10 μg/mL,essentially no effect
same,magnitude of stimulation of SaFtsZ polymerization (A340),I228R mutant SaFtsZ [11]; 20 μg/mL,markedly lower than that observed for wild-type SaFtsZ
same,effect of G196A mutation on stimulation of SaFtsZ polymerization by compound,G196A mutant SaFtsZ,negligible effect
same,effect on anisotropy of FtsZ-bound BoGTPγS,[12],does not significantly alter the anisotropy
same,effect on anisotropy of FtsZ-bound BoGTPγS,[13],does not significantly alter the anisotropy
same,effect on anisotropy of FtsZ-bound BoGTPγS,[14],does not significantly alter the anisotropy
same,FtsZ polymer assembly and bundling by EM,SaFtsZ [15],promotes both the assembly and bundling of SaFtsZ polymers
same,FtsZ polymer assembly and bundling by EM,EcFtsZ [16],"promoting only the assembly, and not the bundling, of EcFtsZ polymers"
same,reduction of bacterial number (CFUs),S. aureus 8325-4 (MSSA) [17]; within 2 h,three logs
same,reduction of bacterial number (CFUs),S. aureus 8325-4 (MSSA) [17]; within 6 h,four logs
same,rate of kill relative to vancomycin,S. aureus 8325-4 (MSSA) [17]; both agents at 8 × MIC,approximately 100 times
same,change of MIC over repeated incubation cycles,S. aureus 8325-4 (MSSA) [18],did not change to any significant degree
same,agent-containing plates on which colonies were observed,S. aureus,none
same,impact on tubulin polymerization (A340),[19]; 40 μg/mL,negligible impact
same,AcrAB efflux pump substrate (inferred from MIC N43 vs W4573),E. coli N43 (acrA1),substrate for the AcrAB efflux transporter
CN[C@H](CC(C)C)C(=O)N[C@H]1C(=O)N[C@@H](CC(N)=O)C(=O)N[C@H]2C(=O)N[C@H]3C(=O)N[C@H](C(=O)N[C@H](C(=O)O)c4cc(O)cc(O)c4-c4cc3ccc4O)[C@H](O)c3ccc(c(Cl)c3)Oc3cc2cc(c3O[C@@H]2O[C@H](CO)[C@@H](O)[C@H](O)[C@H]2O[C@H]2C[C@](C)(N)[C@H](O)[C@H](C)O2)Oc2ccc(cc2Cl)[C@H]1O.Cl [vancomycin],extent of stimulation of FtsZ polymerization (A340),EfFtsZ; 40 μg/mL compound or comparator drug,negligible impact
same,MIC,"S. aureus 8325-4 (MSSA) [2]; Staphylococcus aureus, MSSA",0.5 µg/mL
same,MIC,[20],0.5 µg/mL
same,MBC/MIC,S. aureus 8325-4,2
"Nc1nc2c(ncn2[C@@H]2O[C@H](COP(=O)(O)OP(=O)(O)OP(=O)(O)O)[C@@H](O)[C@H]2O)c(=O)[nH]1 [GTP, reference compound]",effect on anisotropy of FtsZ-bound BoGTPγS,[12],"marked, concentration-dependent decrease"
same,effect on anisotropy of FtsZ-bound BoGTPγS,[13],"marked, concentration-dependent decrease"
same,effect on anisotropy of FtsZ-bound BoGTPγS,[14],"marked, concentration-dependent decrease"
"CCC[C@@H]1C[C@@H](C(=O)N[C@@H]([C@H]2O[C@H](SC)[C@H](O)[C@@H](O)[C@H]2O)[C@H](C)Cl)N(C)C1.Cl [clindamycin, reference compound]",extent of stimulation of FtsZ polymerization (A340),SaFtsZ [1]; SaFtsZ,negligible impact
COC(=O)Nc1nc2cc(C(=O)c3cccs3)ccc2[nH]1 [nocodazole],impact on tubulin polymerization (A340),[19]; 10 μg/mL,expected inhibitory impact
